Data: ChEMBL document CHEMBL2040780, “Antiarrhythmic properties of phenylpiperazine derivatives of phenytoin with α₁-adrenoceptor affinities” (Bioorg Med Chem, 2012)
The source made the active and inactive calls.

Columns and labels:
[1] = target: T1, Adrenergic receptor alpha-1 (Rattus norvegicus, UniProt P15823+P23944+P43140); experiment: Displacement of [3H]prazosin from alpha1 adrenoceptor in rat cerebral cortex after 30 mins by microbeta scintillation counting; format: tissue-based
T1 sequence (P15823 whole entry): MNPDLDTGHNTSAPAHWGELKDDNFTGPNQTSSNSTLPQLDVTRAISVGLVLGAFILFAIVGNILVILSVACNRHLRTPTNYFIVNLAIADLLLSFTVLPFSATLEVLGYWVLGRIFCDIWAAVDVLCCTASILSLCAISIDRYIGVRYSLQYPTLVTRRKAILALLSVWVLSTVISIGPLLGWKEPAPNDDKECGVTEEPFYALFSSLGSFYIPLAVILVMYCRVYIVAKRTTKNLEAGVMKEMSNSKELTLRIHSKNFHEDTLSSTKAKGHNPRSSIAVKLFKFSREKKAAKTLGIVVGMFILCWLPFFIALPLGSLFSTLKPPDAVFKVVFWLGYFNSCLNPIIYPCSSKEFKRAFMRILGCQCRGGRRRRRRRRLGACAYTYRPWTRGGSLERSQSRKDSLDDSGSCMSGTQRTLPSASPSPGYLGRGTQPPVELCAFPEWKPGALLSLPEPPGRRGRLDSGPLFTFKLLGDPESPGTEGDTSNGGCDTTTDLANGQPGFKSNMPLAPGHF
T1 sequence (P23944 whole entry): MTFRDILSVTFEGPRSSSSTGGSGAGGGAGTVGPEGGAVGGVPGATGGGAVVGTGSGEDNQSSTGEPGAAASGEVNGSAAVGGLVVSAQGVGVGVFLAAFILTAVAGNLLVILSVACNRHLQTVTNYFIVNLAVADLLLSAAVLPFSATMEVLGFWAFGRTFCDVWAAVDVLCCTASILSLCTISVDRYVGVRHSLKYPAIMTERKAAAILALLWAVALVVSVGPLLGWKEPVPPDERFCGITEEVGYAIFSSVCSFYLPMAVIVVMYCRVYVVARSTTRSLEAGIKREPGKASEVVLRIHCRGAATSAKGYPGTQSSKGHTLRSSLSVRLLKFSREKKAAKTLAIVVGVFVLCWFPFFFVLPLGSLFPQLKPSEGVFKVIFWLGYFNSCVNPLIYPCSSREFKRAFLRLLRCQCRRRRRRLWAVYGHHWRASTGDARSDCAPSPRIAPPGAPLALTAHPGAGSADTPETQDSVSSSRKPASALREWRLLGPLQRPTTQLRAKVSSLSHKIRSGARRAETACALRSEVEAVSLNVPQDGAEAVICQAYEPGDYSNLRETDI
T1 sequence (P43140 whole entry): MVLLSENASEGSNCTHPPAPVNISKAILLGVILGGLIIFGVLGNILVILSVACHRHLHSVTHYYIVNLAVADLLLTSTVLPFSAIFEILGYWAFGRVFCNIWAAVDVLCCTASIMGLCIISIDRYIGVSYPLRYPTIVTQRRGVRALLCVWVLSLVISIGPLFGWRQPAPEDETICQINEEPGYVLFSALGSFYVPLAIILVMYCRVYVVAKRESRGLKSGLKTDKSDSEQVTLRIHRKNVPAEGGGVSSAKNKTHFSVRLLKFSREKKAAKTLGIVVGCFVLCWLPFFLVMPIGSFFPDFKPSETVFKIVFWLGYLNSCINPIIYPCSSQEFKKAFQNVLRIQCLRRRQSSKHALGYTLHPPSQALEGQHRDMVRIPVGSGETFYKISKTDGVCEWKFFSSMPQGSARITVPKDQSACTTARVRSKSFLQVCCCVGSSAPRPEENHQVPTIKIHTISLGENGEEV
Summary of the method: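 Rat cerebral cortex homogenised in ice-cold 50 mM Tris-HCl (pH 7.6 at 25 °C), washed twice at 20000×g and resuspended at 10 mg wet weight/ml. Incubated with [3H]prazosin (19.5 Ci/mmol) and test compound for 30 min at 25 °C. Nonspecific binding defined with 10 µM phentolamine. GF/B filtration, scintillation counting, three-parameter logistic competition fit.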

Rattus norvegicus [2] = experiment: Antiarrhythmic activity in Wistar rat assessed as effect on heart beat at 10 mg/kg, iv after 1 min; format: functional
Summary of the method: (§1)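 Male Wistar rats (180–250 g), anaesthetised with thiopental 60 mg/kg ip. Standard lead II ECG recorded at 50 mm/s just before dosing and at 1, 5 and 15 min after. Heart rate and P–Q, Q–T and QRS intervals were read. n=6 per group, mean ± SEM, one-way ANOVA.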

Rattus norvegicus [3] = experiment: Antiarrhythmic activity in Wistar rat assessed as effect on heart beat at 10 mg/kg, iv after 5 mins; format: functional; summary of the method: as §1
Rattus norvegicus [4] = experiment: Antiarrhythmic activity in Wistar rat assessed as effect on heart beat at 10 mg/kg, iv after 15 mins; format: functional; summary of the method: as §1
Rattus norvegicus [5] = experiment: Cardiotoxicity in Wistar rat assessed as effect on P-Q interval at 10 mg/kg, iv after 1 min; format: toxicity, organism-based; set-up: dose 10 mg/kg, route intravenous; conditions: in vivo; summary of the method: as §1
Rattus norvegicus [6] = experiment: Cardiotoxicity in Wistar rat assessed as effect on P-Q interval at 10 mg/kg, iv after 5 mins; format: toxicity, organism-based; set-up: dose 10 mg/kg, route intravenous; conditions: in vivo; summary of the method: as §1
Rattus norvegicus [7] = experiment: Cardiotoxicity in Wistar rat assessed as effect on P-Q interval at 10 mg/kg, iv after 15 mins; format: toxicity, organism-based; set-up: dose 10 mg/kg, route intravenous; conditions: in vivo, 0.25 h; summary of the method: as §1
Rattus norvegicus [8] = experiment: Cardiotoxicity in Wistar rat assessed as effect on Q-T interval at 10 mg/kg, iv after 1 min; format: toxicity, organism-based; set-up: dose 10 mg/kg, route intravenous; conditions: in vivo; summary of the method: as §1
Rattus norvegicus [9] = experiment: Cardiotoxicity in Wistar rat assessed as effect on Q-T interval at 10 mg/kg, iv after 5 mins; format: toxicity, organism-based; set-up: dose 10 mg/kg, route intravenous; conditions: in vivo; summary of the method: as §1
Rattus norvegicus [10] = experiment: Cardiotoxicity in Wistar rat assessed as effect on Q-T interval at 10 mg/kg, iv after 15 mins; format: toxicity, organism-based; set-up: dose 10 mg/kg, route intravenous; conditions: in vivo, 0.25 h; summary of the method: as §1
Rattus norvegicus [11] = experiment: Cardiotoxicity in Wistar rat assessed as effect on QRS interval at 10 mg/kg, iv after 1 min; format: toxicity, organism-based; set-up: dose 10 mg/kg, route intravenous; conditions: in vivo; summary of the method: as §1
Rattus norvegicus [12] = experiment: Cardiotoxicity in Wistar rat assessed as effect on QRS interval at 10 mg/kg, iv after 5 mins; format: toxicity, organism-based; set-up: dose 10 mg/kg, route intravenous; conditions: in vivo; summary of the method: as §1
Rattus norvegicus [13] = experiment: Cardiotoxicity in Wistar rat assessed as effect on QRS interval at 10 mg/kg, iv after 15 mins; format: toxicity, organism-based; set-up: dose 10 mg/kg, route intravenous; conditions: in vivo, 0.25 h; summary of the method: as §1
Rattus norvegicus [14] = experiment: Antiarrhythmic activity in iv dosed Wistar rat assessed as protection against barium chloride-induced extrasystoles administered 15 mins prior to barium chloride-challenge; format: functional, Heart
Summary of the method: (§2)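 Szekeres model in male Wistar rats. Activity is gradual disappearance of arrhythmia with restored sinus rhythm; protection against disturbances and death scored. Groups of 6 animals.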

Rattus norvegicus [15] = experiment: Antiarrhythmic activity in dosed Wistar rat assessed as protection against barium chloride-induced fibrillation administered 15 mins prior to barium chloride-challenge; format: functional, Heart; summary of the method: as §2
Rattus norvegicus [16] = experiment: Antiarrhythmic activity in iv dosed barium chloride-induced Wistar rat arrhythmia model assessed as protection against mortality administered 15 mins prior to barium chloride-challenge; format: functional; conditions: Heart
Summary of the method: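 Male Wistar rats (180–250 g), groups of 6. Activity criterion: gradual disappearance of arrhythmia and restoration of sinus rhythm; protection against heart disturbances and death scored.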

Rattus norvegicus [17] = experiment: Antiarrhythmic activity in Wistar rat assessed as protection against adrenaline-induced extrasystoles at 2.5 to 10 mg/kg, iv administered 15 mins prior to adrenaline-challenge; format: functional, organism-based; conditions: Heart
Summary of the method: (§3)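 Szekeres model in male Wistar rats anaesthetised with thiopental (60 mg/kg ip). Test compound given iv in water (2.5–10 mg/kg) 15 min before adrenaline 20 µg/kg iv. Scored for extrasystoles, bigeminy and mortality; activity means no premature beats and inhibited arrhythmia versus controls.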

Rattus norvegicus [18] = experiment: Antiarrhythmic activity in Wistar rat assessed as protection against adrenaline-induced bigeminy at 2.5 to 10 mg/kg, iv administered 15 mins prior to adrenaline-challenge; format: functional, organism-based; conditions: Heart; summary of the method: as §3
Rattus norvegicus [19] = experiment: Antiarrhythmic activity in iv dosed Wistar rat assessed as protection against adrenaline-induced arrhythmia administered 15 mins prior to adrenaline-challenge; format: functional; conditions: Heart; summary of the method: as §3
Rattus norvegicus [20] = experiment: Hypotensive activity in normotensive Wistar rat assessed as decrease in systolic blood pressure at 2.5 to 10 mg/kg, iv at 1 min; format: organism-based, Artery; set-up: dose 2.5-10 mg/kg, route intravenous; conditions: in vivo
Summary of the method: (§4)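 Right carotid artery cannulated with heparin-saline-filled tubing for blood pressure recording. After 5 min stabilisation, compound injected iv into the caudal vein (2.5–10 mg/kg, 1 ml/kg). Systolic and diastolic pressure followed for 60 min. n=6 per group, mean ± SEM, one-way ANOVA.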

Rattus norvegicus [21] = experiment: Hypotensive activity in normotensive Wistar rat assessed as decrease in diastolic blood pressure at 2.5 to 10 mg/kg, iv at 1 min; format: organism-based, Artery; set-up: dose 2.5-10 mg/kg, route intravenous; conditions: in vivo; summary of the method: as §4
Rattus norvegicus [22] = experiment: Hypotensive activity in normotensive Wistar rat assessed as decrease in systolic blood pressure at 2.5 to 10 mg/kg, iv after 1 min measured up to 60 mins; format: organism-based, Artery; set-up: dose 2.5-10 mg/kg, route intravenous; conditions: in vivo; summary of the method: as §4
Rattus norvegicus [23] = experiment: Hypotensive activity in normotensive Wistar rat assessed as decrease in diastolic blood pressure at 2.5 to 10 mg/kg, iv after 1 min measured up to 60 mins; format: organism-based, Artery; set-up: dose 2.5-10 mg/kg, route intravenous; conditions: in vivo; summary of the method: as §4

SMILES	Ki [1]	pKi [1]	Activity (Rattus norvegicus [2])	Activity (Rattus norvegicus [3])	Activity (Rattus norvegicus [4])	Activity (Rattus norvegicus [5])	Activity (Rattus norvegicus [6])	Activity (Rattus norvegicus [7])	Activity (Rattus norvegicus [8])	Activity (Rattus norvegicus [9])	Activity (Rattus norvegicus [10])	Activity (Rattus norvegicus [11])	Activity (Rattus norvegicus [12])	Activity (Rattus norvegicus [13])	Activity (Rattus norvegicus [14]; Heart)	Activity (Rattus norvegicus [15]; Heart)	Activity (Rattus norvegicus [20])	Activity (Rattus norvegicus [21])	Activity (Rattus norvegicus [22])	Activity (Rattus norvegicus [23])	also measured
CN1C(=O)N(CC(O)CN2CCN(c3ccccc3Cl)CC2)C(c2ccccc2)(c2ccccc2)C1=O.Cl (racemic)	483 nM	6.32	279 min⁻¹	278 min⁻¹	303 min⁻¹	60 ms	60 ms	60 ms	83 ms	76 ms	72 ms	17 ms	16 ms	16 ms							Activity (Rattus norvegicus [14]): >50%; Activity (Rattus norvegicus [15]): >50%
COC(=O)C(C)N1C(=O)N(CC(O)CN2CCN(c3ccccc3OC)CC2)C(c2ccccc2)(c2ccccc2)C1=O.Cl (racemic)			350 min⁻¹	363 min⁻¹	362 min⁻¹	57 ms	55 ms	57 ms	82 ms	81 ms	82 ms	16 ms	15 ms	16 ms	inactive	inactive	Toxic	Toxic	Non-toxic	Non-toxic	Activity (Rattus norvegicus [16]): inactive; Activity (Rattus norvegicus [17]): Active; Activity (Rattus norvegicus [18]): Active; ED50 (Rattus norvegicus [19]): 0.36 mg/kg
CCOc1ccccc1N1CCN(CCCN2C(=O)N(C(C)C(=O)OC)C(=O)C2(c2ccccc2)c2ccccc2)CC1.Cl (stereo not given)	401.2 nM	6.4																			
COc1ccccc1N1CCN(CCCN2C(=O)N(C)C(=O)C2(c2ccccc2)c2ccccc2)CC1.Cl	412.9 nM	6.38																			
CCOc1ccccc1N1CCN(CC(O)CN2C(=O)N(C)C(=O)C2(c2ccccc2)c2ccccc2)CC1.Cl (racemic)			246 min⁻¹	241 min⁻¹	242 min⁻¹	75 ms	79 ms	79 ms	109 ms	114 ms	118 ms	18 ms	16 ms	17 ms	inactive	inactive	Toxic	Toxic	Toxic	Toxic	Activity (Rattus norvegicus [16]): inactive; Activity (Rattus norvegicus [17]): Active; Activity (Rattus norvegicus [18]): Active; ED50 (Rattus norvegicus [19]): 0.33 mg/kg
CN1C(=O)N(CC(O)CN2CCN(c3ccccc3)CC2)C(c2ccccc2)(c2ccccc2)C1=O.Cl (racemic)	542.3 nM	6.27	270 min⁻¹	260 min⁻¹	263 min⁻¹	66 ms	59 ms	59 ms	109 ms	79 ms	74 ms	23 ms	20 ms	18 ms			Toxic	Toxic	Non-toxic	Non-toxic	
C=CC(C(=O)OC)N1C(=O)N(CC(O)CN2CCN(c3ccccc3OC)CC2)C(c2ccccc2)(c2ccccc2)C1=O.Cl (racemic)			261 min⁻¹	294 min⁻¹	291 min⁻¹	56 ms	57 ms	56 ms	82 ms	78 ms	71 ms	25 ms	23 ms	25 ms	inactive	inactive					Activity (Rattus norvegicus [16]): inactive
COC(=O)CN1C(=O)N(CC(O)CN2CCN(c3ccccc3F)CC2)C(c2ccccc2)(c2ccccc2)C1=O.Cl (racemic)	3300 nM	5.48	284 min⁻¹	256 min⁻¹	281 min⁻¹	66 ms	61 ms	58 ms	86 ms	82 ms	71 ms	17 ms	17 ms	15 ms			Toxic	Toxic	Non-toxic	Non-toxic	
